# Measured values gathered from unrelated publications.
# Protocols differ between the studies behind these lines.
# Target: Mitogen-activated protein kinase 9 (MAPK9, Homo sapiens, UniProt P45984)
SMILES,assay,setting,quantity,value
Cn1cc(-c2cc(F)cc(N3CCn4c(cc5c4CCCC5)C3=O)c2CO)cc(Nc2ccc(N3CCN(C4COC4)CC3)cn2)c1=O,"enzyme activity, inhibitor",0.1 µM,inhibition,1%
Nc1ncc(-c2nc(N3CCOCC3)nc(N3CCOCC3)n2)c(C(F)F)n1,"binding, competition with immobilised ligand",10 µM,remaining binding,83%
Cc1nn(C)cc1-c1nc2c(N3CCN(Cc4ccc(Cl)cc4)CC3)c(Cl)cnc2[nH]1,"binding, competition with immobilised ligand",1 µM,remaining binding,100%
Cn1cncc1[C@@](O)(COc1ccc(C#N)cc1-c1ccc(OC(F)(F)F)cc1)c1ccc(C#N)cc1,"cell-free assay, competition with immobilised ligand",1 µM,remaining binding,92%
O=c1[nH]c2ccccc2n1C1CCN(Cc2ccc(-c3[nH]c4cc5ncnc5cc4nc3-c3ccccc3)cc2)CC1,cell-free assay,0.5 µM,remaining signal,91.9%
Cn1cc(-c2cccc(N3CCc4c(sc5c4CC(C)(C)C5)C3=O)c2CO)cc(Nc2ccncn2)c1=O,"enzyme activity, inhibitor",1 µM,inhibition,12%
CC(C)(C)c1cc(C=C(C#N)C#N)cc(Br)c1O,"enzyme activity, inhibitor",0.5 µM,remaining activity,103%
COc1ncccc1-c1cnn2ccc(N3CCN(C(=O)OC(C)C)CC3)nc12,"binding, competition with immobilised ligand",1 µM,remaining binding,100%
